Bioassay records as filed in PubChem BioAssay.
KDM4C inh – blocks human GASC-1 (KDM4C) demethylase activity. inhibition, % at 12.5 µM. AID 720574. GST-KDM4C 2-372, H3K9me3 peptide, LANCE TR-FRET. Q9H3R0. 0.15% of 96,000 active;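 active = mean replicate inhibition above about 25%, with at least 55% of replicates also reaching it, limit read from the data, passing the limit was not always enough; inconclusive = only one of those two conditions met; inactive = neither condition met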
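Compound: one test concentration per compound; Material: GST-GASC-1 enzyme fragment 2-372; Amount: GASC-1 enzyme at 10 nM final in reaction; Also added: H3K9me3 peptide substrate, Fe(II), 2-oxoglutarate; Technique: LANCE TR-FRET; Times: 30 min demethylation and 1 h detection at room temperature.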
Pf Dd2 inh – inhibitors of Plasmodium falciparum Dd2 growth. P. falciparum Dd2 growth, SYBR Green, 72 h; active compounds read low. activity change, % at 10 µM. 2.3% of 94,000 active; in the data active = activity change below about -80%; inconclusive = no clear call, values can overlap the other calls
T cruzi growth-1 – T. cruzi proliferation inhibition. 5.9% of 77,000 active. T. cruzi beta-gal in NIH3T3, GalScreen luminescence, 90 h. inhibition, % at 8.34 µM;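 active = mean inhibition above about 93%, with at least 55% of replicates each passing it, limit read from the data, passing the limit was not always enough; inconclusive = only one of those two conditions holds; inactive = neither condition holds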
IDH1 R132H inh – IDH1 R132H (human) inhibition | O75874 | IDH1 R132H reductase, diaphorase/resazurin fluorescence, 60 min | inhibition, % at 10 µM | 0.18% of 70,000 active | AID 624101; in the data active = inhibition above about 34%; inconclusive = no clear call, values can overlap the other calls; inactive = below about 11%;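 note: 0% = DMSO and 100% = no enzyme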
Target sequence (O75874 whole entry R132H): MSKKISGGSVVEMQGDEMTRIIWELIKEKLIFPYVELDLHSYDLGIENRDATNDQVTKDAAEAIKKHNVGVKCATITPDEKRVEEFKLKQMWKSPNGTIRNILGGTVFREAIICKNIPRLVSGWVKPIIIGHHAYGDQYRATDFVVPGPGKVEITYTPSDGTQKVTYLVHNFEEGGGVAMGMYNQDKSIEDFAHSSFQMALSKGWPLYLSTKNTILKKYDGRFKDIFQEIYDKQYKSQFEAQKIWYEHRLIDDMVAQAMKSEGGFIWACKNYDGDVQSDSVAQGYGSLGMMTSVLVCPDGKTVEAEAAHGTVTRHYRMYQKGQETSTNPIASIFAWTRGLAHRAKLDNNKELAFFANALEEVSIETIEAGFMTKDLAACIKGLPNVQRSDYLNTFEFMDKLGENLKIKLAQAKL
T cruzi growth-2 – inhibitors of T. cruzi proliferation | shares compounds with T cruzi growth-1 | T. cruzi beta-gal in NIH3T3, GalScreen luminescence, 90 h | inhibition, % at 8.35 µM | 72% of 5,600 active | AID 651739;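 active = mean replicate inhibition above about 95% and at least 55% of replicates individually reaching it, limit read from the data; inconclusive = only one of the two criteria is met; inactive = neither criterion is met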
T cruzi growth-3 – Trypanosoma cruzi proliferation inhibition. shares compounds with T cruzi growth-1. T. cruzi beta-gal in NIH3T3, GalScreen luminescence, 90 h. inhibition, % at 2.09 µM. 21% of 5,600 active;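 active = mean inhibition above about 95%, with at least 55% of replicates also reaching it, limit read from the data; inconclusive = meets just one of the two conditions; inactive = meets neither condition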;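 note: plate controls were neutral control median for no effect and positive control median for full effect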
3T3 cytotox – cytotoxicity in mouse NIH/3T3 fibroblasts; 14% of 5,600 active; NIH/3T3 viability, CellTiter-Glo ATP luminescence, 90 h; shares compounds with T cruzi growth-1; AID 651742; cytotoxicity (signal decrease), % at 8.35 µM;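 active = mean signal decrease across replicates above about 35% based on untreated-well scatter, with enough replicates individually passing, limit read from the data; inconclusive = no rule stated though some were filed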;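 note: 0% = median of neutral control wells and 100% = median of positive control wells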
3T3 cytotox 2 – kills mouse NIH/3T3 fibroblasts. shares compounds with T cruzi growth-1. NIH/3T3 viability, CellTiter-Glo ATP luminescence, 90 h. inhibition, % at 24.9 µM. 56% of 5,600 active;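 active = mean loss of cell viability signal at or above a set limit, and enough replicates individually reaching it; inconclusive = meets only the mean limit or only the replicate share; inactive = meets neither condition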;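 note: 0% = median of neutral control wells and 100% = median of positive control wells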
Starred values were filed as active, the others as inactive; ? = inconclusive; nt = no result given. Sampled rows, rich in hits. Any-hit rate of the full collection: about 5.8%.

SMILES	KDM4C inh	Pf Dd2 inh	T cruzi growth-1	IDH1 R132H inh	T cruzi growth-2	T cruzi growth-3	3T3 cytotox	3T3 cytotox 2
CCCC#Cc1ccc([C@@H]2[C@@H](CO)N3CCCCN(C(=O)c4ccc5c(c4)OCO5)C[C@@H]23)cc1	-1	-9	122*	nt	107*	76	38*	102*
O=S(=O)(Nc1ccc(Cl)cn1)c1cccc(S(=O)(=O)c2ccccc2)c1	nt	nt	nt	0	nt	nt	nt	nt
C[C@H](CO)N1C[C@H](C)[C@@H](CN(C)C(=O)CC2CC2)Oc2cc(C#CCN(C)C)ccc2S1(=O)=O	0	-19	96*	0	98*	90	-6	12
O=C(C1CCCC1)N1CCCCN2[C@@H](CO)[C@H](c3ccc(C#CC4(O)CCCC4)cc3)[C@@H]2C1	nt	7	?	nt	98*	82	33	44*
N#C[C@@H]1[C@H](c2ccc(C#CC3CCCC3)cc2)[C@@H](CO)N1C(=O)Nc1ccc(F)cc1	-2	-9	98*	nt	99*	95	2	107*
C[C@H]1CN([C@@H](C)CO)S(=O)(=O)c2ccc(-c3ccc(F)cc3)cc2O[C@@H]1CN(C)C(=O)C1CCCCC1	-2	-15	99*	nt	95*	69	10	53*
C[C@@H]1CN([C@H](C)CO)S(=O)(=O)c2ccc(-c3ccncc3)cc2O[C@H]1CN(C)C(=O)c1cccc(F)c1	-1	-41	113*	0	84	78	2	47*
Cc1noc(C)c1S(=O)(=O)N(C)C[C@H]1OCCCC[C@@H](C)Oc2ccc(NC(=O)Nc3cccc4ccccc34)cc2C(=O)N([C@@H](C)CO)C[C@@H]1C	-2	?	105*	-2	107*	67	17	16
C[C@@H]1CN([C@@H](C)CO)C(=O)c2cc(NC(=O)Nc3cccc4ccccc34)ccc2O[C@@H](C)CCCCO[C@H]1CN(C)Cc1ccc(C(F)(F)F)cc1	0	-52	?	-11	109*	117*	29	11
CN1C(=O)c2ccccc2C(C(=O)NCc2ccco2)C1c1cn(C)c2ccccc12 (stereo unspecified)	nt	nt	nt	1	nt	nt	nt	nt
C[C@H](CO)N1C[C@H](C)[C@H](CN(C)C(=O)Nc2cc(F)ccc2F)Oc2cc(C#CC3CC3)ccc2S1(=O)=O	-3	-64	117*	nt	112*	45	4	25
C[C@H](CO)N1C[C@H](C)[C@@H](CN(C)Cc2ccccc2)Oc2ccc(NS(=O)(=O)c3ccc(Cl)cc3)cc2CC1=O	-1	-58	95	0	nt	nt	nt	nt
C[C@@H]1CN([C@H](C)CO)S(=O)(=O)c2ccc(-c3ccccc3)cc2O[C@H]1CN(C)Cc1ccncc1	0	-35	-22	nt	nt	nt	nt	nt
COc1ccccc1NC(=O)c1ccccc1NC(=O)COc1ccccc1C	nt	nt	nt	0	nt	nt	nt	nt
OC[C@@H]1Nc2ccc(-c3ccccc3)cc2[C@@H]2[C@H]1CCN2Cc1ccc(F)cc1	1	-71	75	nt	nt	nt	nt	nt
COc1cccc(NC(=O)N(C)C[C@@H]2Oc3ncc(C#Cc4ccc(F)cc4)cc3C(=O)N([C@H](C)CO)C[C@@H]2C)c1	-3	-28	104*	nt	98*	34	26	81*
C[C@@H]1CN([C@H](C)CO)C(=O)c2cc(NS(=O)(=O)c3ccc(F)cc3)ccc2O[C@@H](C)CCCCO[C@H]1CN(C)Cc1ccc2c(c1)OCO2	2	-48	112*	-4	106*	85	29	104*
Cc1cccc(S(=O)(=O)N(C)C[C@@H]2OCc3ccccc3-c3c(n(C)c4ccccc34)C(=O)N([C@H](C)CO)C[C@@H]2C)c1	-4	-86*	?	nt	99*	106*	25	78*
C[C@@H]1CN([C@@H](C)CO)C(=O)c2cc(NC(=O)c3ccncc3)ccc2O[C@@H](C)CCCCO[C@H]1CN(C)C(=O)Nc1cccc2ccccc12	-2	-80	44	1	nt	nt	nt	nt
C[C@H](CO)N1C[C@H](C)[C@H](CN(C)Cc2ccc(Oc3ccccc3)cc2)Oc2c(NC(=O)Nc3cccc4ccccc34)cccc2C1=O	-5	-78	98*	-1	99*	109*	19	?
CC(C)C#Cc1ccc2c(c1)O[C@H](CN(C)C(=O)C1CCC1)[C@@H](C)CN([C@H](C)CO)S2(=O)=O	-1	-27	113*	-5	98*	75	24	28*
COc1ccccc1C#Cc1ccc([C@H]2[C@@H](CO)N(C(=O)C3CC3)[C@H]2C#N)cc1	nt	?	89	0	nt	nt	nt	nt
Cc1cc(C(=O)Nc2cccc3c2O[C@H](CN(C)Cc2ccc(C(=O)Nc4ccccc4N)cc2)[C@@H](C)CN([C@@H](C)CO)C3=O)n(C)n1	-3	-87*	106*	nt	106*	86	10	23
CC(C)(O)C#Cc1ccc([C@@H]2[C@@H](CO)N3CCCCN(C(=O)c4cccc(F)c4)C[C@H]23)cc1	2	16	120*	nt	93	-4	-7	19
C[C@H]1CN([C@@H](C)CO)S(=O)(=O)c2ccc(-c3ccccc3F)cc2O[C@@H]1CN(C)Cc1cccnc1	-1	-56	105*	0	107*	104*	36*	100*
O=C(CCCCCC(=O)N/N=C/c1ccoc1)NO	nt	nt	nt	0	nt	nt	nt	nt
CC(C)N(C(=O)NC(=O)c1ccc(F)cc1F)C(C)C	nt	nt	nt	0	nt	nt	nt	nt
C[C@@H]1CN([C@@H](C)CO)C(=O)c2cc(NC(=O)Nc3ccc(C(F)(F)F)cc3)ccc2O[C@@H](C)CCCCO[C@@H]1CN(C)S(=O)(=O)c1cccs1	-1	-56	37	2	nt	nt	nt	nt
CN(C)/C=C(\C(=O)Nc1ccc(F)c(F)c1F)S(=O)(=O)c1ccccc1	nt	nt	nt	0	nt	nt	nt	nt
O=C(Nc1ccc(F)cc1)N1CCCCN2[C@H](CO)[C@H](c3ccc(C#CC4CC4)cc3)[C@@H]2C1	-1	4	106*	nt	107*	59	26	24
